Activity calls are given as the source filed them. No cut-off for these calls is given here.
How the values were obtained:
Heterodera zeae [1] = assay: Nematicidal activity against Heterodera zeae infective stage larvae assessed as nematode mortality at 1% under dark conditions measured 24 hr post dose by stereoscopic microscopy; format: functional
Summary of the method: (§1)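 Freshly hatched H. zeae second-stage juveniles, 100 per Petri plate, three replicates. Samples in MeOH, DMSO or water were tested in glass cavity blocks; petroleum ether samples were dried onto the block and larvae transferred on agar pieces. Percentages are dilutions of 30 mg/mL stocks (extracts/fractions) or 1 mg/mL stocks (pure compounds). Incubated at 28 ± 2 °C in light or dark box; mortality averaged over three replicates.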

Heterodera zeae [2] = assay: Nematicidal activity against Heterodera zeae infective stage larvae assessed as nematode mortality at 0.25% under dark conditions measured 48 hr post dose by stereoscopic microscopy; format: functional; summary of the method: as §1
Heterodera zeae [3] = assay: Nematicidal activity against Heterodera zeae infective stage larvae assessed as nematode mortality at 1% under dark conditions measured 5 to 60 min post dose by stereoscopic microscopy; format: functional, organism-based
Summary of the method: (§2)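 H. zeae freshly hatched second-stage juveniles, 100 per plate, three replicates, at 28 ± 2 °C under light or in a dark box. Dilutions are % of a stock: 30 mg/mL for extracts/fractions, 1 mg/mL for pure compounds. Methanol-, DMSO- or water-soluble samples were tested in glass cavity blocks. Petroleum ether-soluble samples were air-dried in the block and covered with agar pieces bearing cultured larvae. Mortality was followed over 5–60 min; each value is the mean of three experiments.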

Heterodera zeae [4] = assay: Nematicidal activity against Heterodera zeae infective stage larvae assessed as nematode mortality at 1% under light conditions measured 48 hr post dose by stereoscopic microscopy; format: functional; summary of the method: as §1
Heterodera zeae [5] = assay: Nematicidal activity against Heterodera zeae infective stage larvae assessed as nematode mortality at 5% under dark conditions measured 5 to 60 min post dose by stereoscopic microscopy; format: functional, organism-based; summary of the method: as §2
Heterodera zeae [6] = assay: Nematicidal activity against Heterodera zeae infective stage larvae assessed as nematode mortality at 0.125% under light conditions measured 5 to 60 min post dose by stereoscopic microscopy; format: functional, organism-based; summary of the method: as §2
Heterodera zeae [7] = assay: Nematicidal activity against Heterodera zeae infective stage larvae assessed as nematode mortality at 1% under light conditions measured 72 hr post dose by stereoscopic microscopy; format: functional; summary of the method: as §1
Heterodera zeae [8] = assay: Nematicidal activity against Heterodera zeae infective stage larvae assessed as nematode mortality at 0.5% under dark conditions measured 5 to 60 min post dose by stereoscopic microscopy; format: functional, organism-based; summary of the method: as §2
Heterodera zeae [9] = assay: Nematicidal activity against Heterodera zeae infective stage larvae assessed as nematode mortality at 0.5% under light conditions measured 48 hr post dose by stereoscopic microscopy; format: functional; summary of the method: as §1
Heterodera zeae [10] = assay: Nematicidal activity against Heterodera zeae infective stage larvae assessed as nematode mortality at 0.25% under light conditions measured 48 hr post dose by stereoscopic microscopy; format: functional; summary of the method: as §1
Heterodera zeae [11] = assay: Nematicidal activity against Heterodera zeae infective stage larvae assessed as nematode mortality at 0.25% under light conditions measured 24 hr post dose by stereoscopic microscopy; format: functional; summary of the method: as §1
Heterodera zeae [12] = assay: Nematicidal activity against Heterodera zeae infective stage larvae assessed as nematode mortality at 0.25% under dark conditions measured 24 hr post dose by stereoscopic microscopy; format: functional; summary of the method: as §1
Heterodera zeae [13] = assay: Nematicidal activity against Heterodera zeae infective stage larvae assessed as nematode mortality at 0.5% under light conditions measured 5 to 60 min post dose by stereoscopic microscopy; format: functional, organism-based; summary of the method: as §2
Heterodera zeae [14] = assay: Nematicidal activity against Heterodera zeae infective stage larvae assessed as nematode mortality at 0.25% under dark conditions measured 5 to 60 min post dose by stereoscopic microscopy; format: functional, organism-based; summary of the method: as §2
Heterodera zeae [15] = assay: Nematicidal activity against Heterodera zeae infective stage larvae assessed as nematode mortality at 1% under dark conditions measured 72 hr post dose by stereoscopic microscopy; format: functional; summary of the method: as §1
Heterodera zeae [16] = assay: Nematicidal activity against Heterodera zeae infective stage larvae assessed as nematode mortality at 0.125% under dark conditions measured 72 hr post dose by stereoscopic microscopy; format: functional; summary of the method: as §1
Heterodera zeae [17] = assay: Nematicidal activity against Heterodera zeae infective stage larvae assessed as nematode mortality at 0.5% under dark conditions measured 72 hr post dose by stereoscopic microscopy; format: functional; summary of the method: as §1
Heterodera zeae [18] = assay: Nematicidal activity against Heterodera zeae infective stage larvae assessed as nematode mortality at 0.5% under light conditions measured 72 hr post dose by stereoscopic microscopy; format: functional; summary of the method: as §1
Heterodera zeae [19] = assay: Nematicidal activity against Heterodera zeae infective stage larvae assessed as nematode mortality at 0.125% under dark conditions measured 5 to 60 min post dose by stereoscopic microscopy; format: functional, organism-based; summary of the method: as §2
Heterodera zeae [20] = assay: Nematicidal activity against Heterodera zeae infective stage larvae assessed as nematode mortality at 2% under dark conditions measured 5 to 60 min post dose by stereoscopic microscopy; format: functional, organism-based; summary of the method: as §2
Heterodera zeae [21] = assay: Nematicidal activity against Heterodera zeae infective stage larvae assessed as nematode mortality at 1% under light conditions measured 5 to 60 min post dose by stereoscopic microscopy; format: functional, organism-based; summary of the method: as §2
Heterodera zeae [22] = assay: Nematicidal activity against Heterodera zeae infective stage larvae assessed as nematode mortality at 0.5% under dark conditions measured 24 hr post dose by stereoscopic microscopy; format: functional; summary of the method: as §1
Heterodera zeae [23] = assay: Nematicidal activity against Heterodera zeae infective stage larvae assessed as nematode mortality at 5% under light conditions measured 5 to 60 min post dose by stereoscopic microscopy; format: functional, organism-based; summary of the method: as §2
Heterodera zeae [24] = assay: Nematicidal activity against Heterodera zeae infective stage larvae assessed as nematode mortality at 0.25% under light conditions measured 5 to 60 min post dose by stereoscopic microscopy; format: functional, organism-based; summary of the method: as §2
Heterodera zeae [25] = assay: Nematicidal activity against Heterodera zeae infective stage larvae assessed as nematode mortality at 0.125% under light conditions measured 48 hr post dose by stereoscopic microscopy; format: functional; summary of the method: as §1
Heterodera zeae [26] = assay: Nematicidal activity against Heterodera zeae infective stage larvae assessed as nematode mortality at 1% under dark conditions measured 48 hr post dose by stereoscopic microscopy; format: functional; summary of the method: as §1
Heterodera zeae [27] = assay: Nematicidal activity against Heterodera zeae infective stage larvae assessed as nematode mortality at 0.125% under light conditions measured 24 hr post dose by stereoscopic microscopy; format: functional; summary of the method: as §1
Heterodera zeae [28] = assay: Nematicidal activity against Heterodera zeae infective stage larvae assessed as nematode mortality at 0.5% under dark conditions measured 48 hr post dose by stereoscopic microscopy; format: functional; summary of the method: as §1
Heterodera zeae [29] = assay: Nematicidal activity against Heterodera zeae infective stage larvae assessed as nematode mortality at 1% under light conditions measured 24 hr post dose by stereoscopic microscopy; format: functional; summary of the method: as §1
Heterodera zeae [30] = assay: Nematicidal activity against Heterodera zeae infective stage larvae assessed as nematode mortality at 0.25% under light conditions measured 72 hr post dose by stereoscopic microscopy; format: functional; summary of the method: as §1
Heterodera zeae [31] = assay: Nematicidal activity against Heterodera zeae infective stage larvae assessed as nematode mortality at 0.25% under dark conditions measured 72 hr post dose by stereoscopic microscopy; format: functional; summary of the method: as §1
Heterodera zeae [32] = assay: Nematicidal activity against Heterodera zeae infective stage larvae assessed as nematode mortality at 0.125% under light conditions measured 72 hr post dose by stereoscopic microscopy; format: functional; summary of the method: as §1
Heterodera zeae [33] = assay: Nematicidal activity against Heterodera zeae infective stage larvae assessed as nematode mortality at 0.5% under light conditions measured 24 hr post dose by stereoscopic microscopy; format: functional; summary of the method: as §1
Heterodera zeae [34] = assay: Nematicidal activity against Heterodera zeae infective stage larvae assessed as nematode mortality at 0.125% under dark conditions measured 24 hr post dose by stereoscopic microscopy; format: functional; summary of the method: as §1
Heterodera zeae [35] = assay: Nematicidal activity against Heterodera zeae infective stage larvae assessed as nematode mortality at 2% under light conditions measured 5 to 60 min post dose by stereoscopic microscopy; format: functional, organism-based; summary of the method: as §2
Heterodera zeae [36] = assay: Nematicidal activity against Heterodera zeae infective stage larvae assessed as nematode mortality at 0.125% under dark conditions measured 48 hr post dose by stereoscopic microscopy; format: functional; summary of the method: as §1

Structure (SMILES) | mortality (Heterodera zeae [1]) [%] | mortality (Heterodera zeae [2]) [%] | Activity (Heterodera zeae [3]) | mortality (Heterodera zeae [4]) [%] | Activity (Heterodera zeae [5]) | Activity (Heterodera zeae [6]) | mortality (Heterodera zeae [7]) [%] | Activity (Heterodera zeae [8]) | mortality (Heterodera zeae [9]) [%] | mortality (Heterodera zeae [10]) [%] | mortality (Heterodera zeae [11]) [%] | mortality (Heterodera zeae [12]) [%] | Activity (Heterodera zeae [13]) | Activity (Heterodera zeae [14]) | mortality (Heterodera zeae [15]) [%] | mortality (Heterodera zeae [16]) [%] | mortality (Heterodera zeae [17]) [%] | mortality (Heterodera zeae [18]) [%] | Activity (Heterodera zeae [19]) | Activity (Heterodera zeae [20]) | further results
CCCCCCCCCCCCCC(=O)O [MYRISTIC ACID] | 50 | 30 | inactive | 50 | inactive | inactive | 80 | inactive | 30 | 20 | 20 | 30 | inactive | inactive | 90 | 50 | 80 | 50 | inactive | inactive | Activity (Heterodera zeae [21]): inactive; mortality (Heterodera zeae [22]): 50%; Activity (Heterodera zeae [23]): inactive; Activity (Heterodera zeae [24]): inactive; mortality (Heterodera zeae [25]): 20%; mortality (Heterodera zeae [26]): 60%; mortality (Heterodera zeae [27]): 20%; mortality (Heterodera zeae [28]): 50%; mortality (Heterodera zeae [29]): 40%; mortality (Heterodera zeae [30]): 50%; mortality (Heterodera zeae [31]): 80%; mortality (Heterodera zeae [32]): 40%; mortality (Heterodera zeae [33]): 30%; mortality (Heterodera zeae [34]): 20%; Activity (Heterodera zeae [35]): inactive; mortality (Heterodera zeae [36]): 20%
CCCCCCCCCCCCCCCCO [CETYL ALCOHOL] | 70 | 50 | inactive | 80 | inactive | inactive | 100 | inactive | 80 | 50 | 0 | 0 | inactive | inactive | 100 | 40 | 100 | 100 | inactive | inactive | Activity (Heterodera zeae [21]): inactive; mortality (Heterodera zeae [22]): 60%; Activity (Heterodera zeae [23]): inactive; Activity (Heterodera zeae [24]): inactive; mortality (Heterodera zeae [25]): 0%; mortality (Heterodera zeae [26]): 80%; mortality (Heterodera zeae [27]): 0%; mortality (Heterodera zeae [28]): 80%; mortality (Heterodera zeae [29]): 70%; mortality (Heterodera zeae [30]): 80%; mortality (Heterodera zeae [31]): 80%; mortality (Heterodera zeae [32]): 40%; mortality (Heterodera zeae [33]): 60%; mortality (Heterodera zeae [34]): 0%; Activity (Heterodera zeae [35]): inactive; mortality (Heterodera zeae [36]): 0%
CCCCCCCCCCCCCCCC(=O)O [PALMITIC ACID] | 80 | 20 | inactive | 70 | inactive | inactive | 80 | inactive | 50 | 10 | 0 | 0 | inactive | inactive | 80 | 50 | 70 | 70 | inactive | inactive | Activity (Heterodera zeae [21]): inactive; mortality (Heterodera zeae [22]): 0%; Activity (Heterodera zeae [23]): inactive; Activity (Heterodera zeae [24]): inactive; mortality (Heterodera zeae [25]): 0%; mortality (Heterodera zeae [26]): 80%; mortality (Heterodera zeae [27]): 0%; mortality (Heterodera zeae [28]): 50%; mortality (Heterodera zeae [29]): 0%; mortality (Heterodera zeae [30]): 50%; mortality (Heterodera zeae [31]): 70%; mortality (Heterodera zeae [32]): 0%; mortality (Heterodera zeae [33]): 0%; mortality (Heterodera zeae [34]): 0%; Activity (Heterodera zeae [35]): inactive; mortality (Heterodera zeae [36]): 0%
O=C(O)c1ccccc1 [BENZOIC ACID] | 0 | 10 | inactive | 50 | inactive | inactive | 70 | inactive | 10 | 0 | 0 | 0 | inactive | inactive | 80 | 0 | 80 | 40 | inactive | inactive | Activity (Heterodera zeae [21]): inactive; mortality (Heterodera zeae [22]): 0%; Activity (Heterodera zeae [23]): inactive; Activity (Heterodera zeae [24]): inactive; mortality (Heterodera zeae [25]): 0%; mortality (Heterodera zeae [26]): 70%; mortality (Heterodera zeae [27]): 0%; mortality (Heterodera zeae [28]): 50%; mortality (Heterodera zeae [29]): 0%; mortality (Heterodera zeae [30]): 0%; mortality (Heterodera zeae [31]): 50%; mortality (Heterodera zeae [32]): 0%; mortality (Heterodera zeae [33]): 0%; mortality (Heterodera zeae [34]): 0%; Activity (Heterodera zeae [35]): inactive; mortality (Heterodera zeae [36]): 0%
O=C(O)c1ccc(O)cc1 [PARABEN] | 0 | 40 | inactive | 50 | inactive | inactive | 100 | inactive | 40 | 40 | 0 | 0 | inactive | inactive | 70 | 40 | 50 | 50 | inactive | inactive | Activity (Heterodera zeae [21]): inactive; mortality (Heterodera zeae [22]): 0%; Activity (Heterodera zeae [23]): inactive; Activity (Heterodera zeae [24]): inactive; mortality (Heterodera zeae [25]): 40%; mortality (Heterodera zeae [26]): 40%; mortality (Heterodera zeae [27]): 0%; mortality (Heterodera zeae [28]): 40%; mortality (Heterodera zeae [29]): 0%; mortality (Heterodera zeae [30]): 50%; mortality (Heterodera zeae [31]): 50%; mortality (Heterodera zeae [32]): 50%; mortality (Heterodera zeae [33]): 0%; mortality (Heterodera zeae [34]): 0%; Activity (Heterodera zeae [35]): inactive; mortality (Heterodera zeae [36]): 10%

Reference: ChEMBL document CHEMBL3046615, “Isolation of nematicidal compounds from Tagetes patula L. yellow flowers: structure-activity relationship studies against cyst nematode Heterodera zeae infective stage larvae” (2011)
